Here are results for 37 compounds from ChEMBL document CHEMBL1135626, “Imidazole inhibitors of cytokine release: probing substituents in the 2 position” (J Med Chem, 2002).

Test [1] is described as follows: Inhibition of the release of tumor necrosis factor alpha from peripheral blood mononuclear cells. The settings on record: Homo sapiens. Format: functional. The gist of the method: (§1)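 PBMC isolated from healthy donor blood by density gradient centrifugation, ~10⁶ cells/mL, preincubated 15 min (37 °C, 5% CO2) with compounds in DMSO (1% final), then LPS 1µg/mL (E. coli 026:B6) for 4 h. Supernatant IL-1β and TNF-α by ELISA after ice stop and centrifugation. IC50 from semilog plot of % reduction vs control, 10^-4–10^-8 M; at least duplicate.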

Test [2] is described as follows: Inhibition of the release of interleukin-1-beta from peripheral blood mononuclear cells. Format: functional. The settings on record: Homo sapiens. The method in brief: as §1
For test [3], the target named is Mitogen-activated protein kinase 14 (Homo sapiens, UniProt Q16539). Briefly: Inhibition of Mitogen-activated protein kinase p38 (P38 MAPK).
Chain of Mitogen-activated protein kinase 14 (Q16539 whole entry): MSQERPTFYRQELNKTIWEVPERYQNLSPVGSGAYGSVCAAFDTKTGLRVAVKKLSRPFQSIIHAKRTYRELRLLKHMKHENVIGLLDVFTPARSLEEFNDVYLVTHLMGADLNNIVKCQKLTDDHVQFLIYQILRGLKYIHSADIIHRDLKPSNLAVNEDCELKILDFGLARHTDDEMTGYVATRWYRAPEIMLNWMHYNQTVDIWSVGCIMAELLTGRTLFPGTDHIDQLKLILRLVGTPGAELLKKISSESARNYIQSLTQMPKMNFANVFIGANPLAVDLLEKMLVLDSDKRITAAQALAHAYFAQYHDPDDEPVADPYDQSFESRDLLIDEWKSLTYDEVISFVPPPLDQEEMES
Test [4] is filed under the species Homo sapiens. Kind of test: Ability to inhibit the release of interleukin-1-beta (IL-1 beta) from whole blood. Format: functional. The gist of the method:
(§2)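 Human whole blood preincubated 15 min (37 °C, 5% CO2) with compounds in Cremophor EL/ethanol 70:30 (1% final), then stimulated 4 h with 1µg/mL LPS (E. coli 026:B6). Reaction stopped on ice, samples centrifuged, supernatant IL-1β and TNF-α measured by ELISA. IC50 read from semilog plot of % reduction vs control over 10^-4–10^-8 M; at least duplicate.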

The species named for test [5] is Homo sapiens. Kind of test: Ability to inhibit the release of tumor necrosis factor alpha (TNF-alpha) from whole blood. Format: functional. The method in brief: as §2

As a reminder, the IC50 is the concentration needed to halve the response being measured. Low values mean higher potency, high ones lower potency. For the compound `Fc1ccc(-c2[nH]c(/C=C/c3ccccc3)nc2-c2ccncc2)cc1`, the values for the half-maximal inhibitory concentration (IC50) in test [1] and in test [2] were 6.5 µM and 0.13 µM, respectively.
For `Fc1ccc(-c2[nH]c(SCCCc3ccccc3)nc2-c2ccncc2)cc1` the same measures were 16 µM and 0.47 µM.
For `CSc1ccc(CSc2nc(-c3ccccc3)c(-c3ccncc3)[nH]2)cc1` the same measures were 17.1 µM and 72.5 µM.
The corresponding values for `N#CCSc1nc(-c2ccncc2)c(-c2ccc(F)cc2)[nH]1` are 2.3 µM and less than 0.1 µM.
Regarding `Fc1ccc(-c2[nH]c(SCC3CCCCC3)nc2-c2ccncc2)cc1`, the concentration for half-maximal inhibition (IC50) was 33.8 µM in test [1] and 0.24 µM in test [2].
`CSc1cc(CSc2nc(-c3ccncc3)c(-c3ccc(F)cc3)[nH]2)ccc1O`: the results for the IC50 in test [3], in test [1] and in test [2] were 3.8 µM, 1.1 µM and 0.28 µM, respectively.
Consider `C[S+]([O-])c1cccc(CSc2nc(-c3ccncc3)c(-c3ccc(F)cc3)[nH]2)c1` (configuration not stated), for which the half-maximal inhibitory concentration (IC50) turned out to be 2.1 µM in test [3]; 23.5 µM in test [1]; 4.1 µM in the test filed under Homo sapiens [4]; 33.5 µM in the test filed under Homo sapiens [5]; 1 µM in test [2].
As for `Oc1ccc(CSc2nc(-c3ccncc3)c(-c3ccc(F)cc3)[nH]2)cc1`, the IC50 in test [3] came to 5.7 µM; in test [1], 6.8 µM; in test [2], 0.37 µM.
On to `C[S+]([O-])c1cc(CSc2nc(-c3ccncc3)c(-c3ccc(F)cc3)[nH]2)ccc1O` (configuration not stated), for which the IC50 in test [3] was determined as 3.4 µM; in test [1] it was 5 µM; in the test listed under Homo sapiens [4] it was 12.1 µM; in the test filed under Homo sapiens [5], 9 µM; in test [2], 2.3 µM.
Turning to `C[S+]([O-])c1ccc(CSc2nc(-c3ccc(Cl)cc3)c(-c3ccncc3)[nH]2)cc1` (configuration not stated), the IC50 in test [3] turned out to be 1.4 µM; in test [1], 3.1 µM; in test [2] it was 0.32 µM.
The corresponding values for `C[S+]([O-])c1ccc(CCCSc2nc(-c3ccc(F)cc3)c(-c3ccncc3)[nH]2)cc1` (configuration not stated) are 0.75 µM, 3.6 µM and 0.18 µM.
With `C[S+]([O-])c1ccc(CSc2nc(-c3ccccc3)c(-c3ccncc3)[nH]2)cc1` (configuration not stated), the results for the half-inhibitory concentration (IC50) in test [3], in test [1] and in test [2] were 12 µM, 4.3 µM and 0.84 µM, respectively.
The corresponding values for `C[S+]([O-])c1ccc(CCSc2nc(-c3ccncc3)c(-c3ccc(F)cc3)[nH]2)cc1` (configuration not stated) are 1.5 µM, 7.3 µM and 0.5 µM.
As for `CS(=O)(=O)c1ccc(CSc2nc(-c3ccc(Cl)cc3)c(-c3ccncc3)[nH]2)cc1`, the concentration for half-maximal inhibition (IC50) in test [1] stood at 6.1 µM; in test [2] it was 0.32 µM.
Consider `C[S+]([O-])c1ccc(O)c(CSc2nc(-c3ccc(F)cc3)c(-c3ccncc3)[nH]2)c1` (configuration not stated), for which the IC50 was determined as 5.8 µM in test [1], 13 µM in the test filed under Homo sapiens [4], 103 µM in the test listed under Homo sapiens [5] and 1 µM in test [2].
As for `CSc1ccc(CSc2nc(-c3ccc(Cl)cc3)c(-c3ccncc3)[nH]2)cc1`, the IC50 in test [1] amounted to 14 µM; in test [2], 2.2 µM.
In the case of `CSc1cc(Cl)cc(CSc2nc(-c3ccc(F)cc3)c(-c3ccncc3)[nH]2)c1O`, the results for the IC50 in test [1] and in test [2] were 13.3 µM and 0.64 µM, respectively.
The corresponding values for `C[S+]([O-])c1cc(Cl)cc(CSc2nc(-c3ccc(F)cc3)c(-c3ccncc3)[nH]2)c1O` (configuration not stated) are 28 µM and 4.4 µM.
The corresponding values for `CS(=O)(=O)c1ccc(CSc2nc(-c3ccccc3)c(-c3ccncc3)[nH]2)cc1` are 8 µM and 1.7 µM.
For `Fc1ccc(-c2[nH]c(SCc3cccc4ccccc34)nc2-c2ccncc2)cc1` the same measures were 8.8 µM and 0.82 µM.
As for `CS(=O)(=O)c1ccc(CSc2nc(-c3ccc(Br)cc3)c(-c3ccncc3)[nH]2)cc1`, the IC50 in test [1] was 7.3 µM; in test [2] it was 0.64 µM.
As to `C[S+]([O-])c1ccc(CSc2nc(-c3ccc(F)cc3)c(-c3ccncc3)[nH]2)cc1` (configuration not stated), the IC50 turned out to be 4 µM in test [3]; 1.1 µM in test [1]; 2.78 µM in the test listed under Homo sapiens [4]; 20.3 µM in the test filed under Homo sapiens [5]; 0.38 µM in test [2].
Turning to `Oc1ccccc1CSc1nc(-c2ccc(F)cc2)c(-c2ccncc2)[nH]1`, the IC50 in test [1] is 24.8 µM; in test [2] it was 0.44 µM.
Consider `CS(=O)(=O)c1ccc(CSc2nc(-c3ccc(F)cc3)c(-c3ccncc3)[nH]2)cc1`, for which the half-inhibitory concentration (IC50) in test [1] worked out at 2.5 µM; in the test filed under Homo sapiens [4] it was 2.9 µM; in the test filed under Homo sapiens [5] it was 28.8 µM; in test [2], 0.33 µM.
As for `CSc1ccc(CSc2nc(-c3ccc(F)cc3)c(-c3ccncc3)[nH]2)cc1`, the half-maximal inhibitory concentration (IC50) is 4.9 µM in test [1] and 0.67 µM in test [2].
The corresponding values for `C[S+]([O-])c1ccc(CSc2nc(-c3ccc(F)cc3)c(-c3cccnc3)[nH]2)cc1` (configuration not stated) are more than 100 µM and 98 µM.
For `CSc1nc(-c2ccncc2)c(-c2ccc(F)cc2)[nH]1`, the 50% inhibitory concentration (IC50) in test [3] came out at 0.63 µM; in test [1] it was 0.9 µM; in the test filed under Homo sapiens [4], 1.2 µM; in the test filed under Homo sapiens [5], 4.2 µM; in test [2], 0.044 µM.
In the case of `CSc1cccc(CSc2nc(-c3ccncc3)c(-c3ccc(F)cc3)[nH]2)c1`, the IC50 came to 2.3 µM in test [3], 12 µM in test [1] and 0.55 µM in test [2].
For `C[S+]([O-])c1ccc(CSc2nc(-c3ccc(Br)cc3)c(-c3ccncc3)[nH]2)cc1` (configuration not stated) the same measures were 3.8 µM, 7.8 µM and 0.82 µM.
On to `Fc1ccc(-c2[nH]c(SCCc3ccccc3)nc2-c2ccncc2)cc1`, for which the half-maximal inhibitory concentration (IC50) stood at 23.5 µM in test [1] and 0.64 µM in test [2].
Turning to `Fc1ccc(-c2[nH]c(SCc3ccccc3)nc2-c2ccncc2)cc1`, the half-maximal inhibitory concentration (IC50) in test [3] is 35 µM; in test [1] it was 3.5 µM; in test [2], 0.3 µM.
With `Oc1cccc(CSc2nc(-c3ccc(F)cc3)c(-c3ccncc3)[nH]2)c1`, the values for the IC50 in test [1] and in test [2] were 5.4 µM and 0.31 µM, respectively.
The corresponding values for `CSc1ccc(O)c(CSc2nc(-c3ccc(F)cc3)c(-c3ccncc3)[nH]2)c1` are 5.1 µM and 0.74 µM.
The corresponding values for `CSc1ccccc1CSc1nc(-c2ccc(F)cc2)c(-c2ccncc2)[nH]1` are 18.3 µM and 6.7 µM.
With `Fc1ccc(-c2[nH]c(CCc3ccccc3)nc2-c2ccncc2)cc1`, the values for the IC50 in test [3], in test [1] and in test [2] were 0.69 µM, 5.4 µM and 0.14 µM, respectively.
On to `C[S+]([O-])c1ccccc1CSc1nc(-c2ccc(F)cc2)c(-c2ccncc2)[nH]1` (configuration not stated), for which the IC50 in test [1] amounted to 15 µM; in the test filed under Homo sapiens [4] it was 4 µM; in the test filed under Homo sapiens [5] it was 47.5 µM; in test [2], 0.9 µM.
For `CSc1ccc(CSc2nc(-c3ccc(Br)cc3)c(-c3ccncc3)[nH]2)cc1`, the IC50 in test [1] was determined as 12.9 µM; in test [2], 2.4 µM.
